Data as given in ChEMBL document CHEMBL5154713, “Illuminating a Dark Kinase: Structure-Guided Design, Synthesis, and Evaluation of a Potent Nek1 Inhibitor and Its Effects on the Embryonic Zebrafish Pronephros” (J Med Chem, 2022).

Key:
[1] = molecular target: Inhibitor of nuclear factor kappa-B kinase subunit beta (Homo sapiens) (UniProt O14920); assay: Inhibition of recombinant human full length IKKbeta assessed as residual activity at 1 uM using peptide as substrate incubated for 40 mins in presence of [gamma 33P]-ATP by radiometric scintillation counting assay relative to control
In short: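 Eurofins KinaseProfiler radiometric panel, compound at 1 μM, ATP at 10 μM or within 15 μM of apparent Km. For Nek1 (1−505): 8 mM MOPS pH 7.0, 0.2 mM EDTA, 250 μM peptide, 10 mM Mg acetate, [γ-33P]-ATP, 40 min at room temperature. Stopped with 0.5% phosphoric acid, filtermat spotting, scintillation counting. Mean of two independent experiments.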

Homo sapiens [2] = species on record: Homo sapiens; assay: Inhibition of human full length recombinant CDK1/CyclinB assessed as residual activity at 1 uM using histone H1 as substrate incubated for 40 mins in presence of [gamma 33P]-ATP by radiometric scintillation counting assay relative to control
In short: (§1)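 Commercial radiometric panel of 50 kinases. Each recombinant human kinase was tested at a single compound concentration of 1 μM. ATP was set within 15 μM of the apparent Km for ATP for each kinase. Residual activity is relative to control and is the mean of two independent experiments.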

[3] = system: RAF proto-oncogene serine/threonine-protein kinase (Homo sapiens), P04049 [Y340D,Y341D]; assay: Inhibition of human c-Raf (Raf-1) Y340D/Y341D mutant (306 to end) as residual activity at 1 uM using inactive MEK1 as substrate incubated for 40 mins in presence of [gamma 33P]-ATP by radiometric scintillation counting assay relative to control; in short: as §1
[4] = molecular target: Calcium/calmodulin-dependent protein kinase type 1G (Homo sapiens) (UniProt Q96NX5); assay: Inhibition of recombinant full length human CaMK1gamma assessed as residual activity at 1 uM using KKLRRTLSFAEPG as substrate incubated for 40 mins in presence of [gamma-33ATP] by radiometric scintillation counting analysis relative to control; in short: as §1
[5] = molecular target: Tyrosine-protein kinase SYK (Homo sapiens) (UniProt P43405); assay: Inhibition of recombinant full-length human Syk at 1 uM assessed as residual activity at 1 uM using poly(Glu, Tyr) 4:1 as substrate measured after 40 mins in presence of [gamma33P]ATP by radiometric scintillation counting method relative to control; in short: as §1
[6] = molecular target: Platelet-derived growth factor receptor beta (Homo sapiens) (UniProt P09619); assay: Inhibition of human PDGFRbeta (557 to end residues) assessed as residual activity at 1 uM using poly(Glu, Tyr) 4:1 as substrate measured after 40 mins in presence of [gamma33P]ATP by scintillation counting method relative to control; in short: as §1
[7] = molecular target: Casein kinase I isoform gamma-1 (Homo sapiens) (UniProt Q9HCP0); assay: Inhibition of recombinant human CK1gamma1 (25 to 355 residues) assessed as residual activity at 1 uM using KRRRALS(p)VASLPGL as substrate measured after 40 mins in presence of [gamma33P]ATP by radiometric scintillation counting method relative to control; in short: as §1
[8] = molecular target: Inhibitor of nuclear factor kappa-B kinase subunit epsilon (Homo sapiens) (UniProt Q14164); assay: Inhibition of human full length recombinant IKKepsilon assessed as residual activity at 1 uM using casein as substrate incubated for 40 mins in presence of [gamma 33P]-ATP by radiometric scintillation counting assay relative to control; in short: as §1
[9] = molecular target: CDK6/cyclin D3 (Homo sapiens) (UniProt P30281+Q00534); assay: Inhibition of human full length recombinant CDK6/CyclinD3 assessed as residual activity at 1 uM using histone H1 as substrate incubated for 40 mins in presence of [gamma 33P]-ATP by radiometric scintillation counting assay relative to control; format: protein-complex assay; in short: as §1
Homo sapiens [10] = species on record: Homo sapiens; assay: Inhibition of recombinant full length human CK2alpha2 assessed as residual activity at 1 uM using RRRDDDSDDD as substrate incubated 40 mins in presence of [gamma-33ATP] by scintillation counting based radiometry assay relative to control; in short: as §1
[11] = molecular target: Phosphatidylinositol 4,5-bisphosphate 3-kinase catalytic subunit delta isoform (Homo sapiens) (UniProt O00329); assay: Inhibition of human full length recombinant PI3Kdelta assessed as residual activity at 1 uM using phosphatidylinositol 4,5-bisphosphate as substrate incubated for 40 mins in presence ofATP by HTRF assay relative to control
[12] = molecular target: Serine/threonine-protein kinase Nek6 (Homo sapiens) (UniProt Q9HC98); assay: Inhibition of human NEK6 (2 to end residues) assessed as residual activity at 1 uM using FLAKSFGSPNRAYKK as substrate incubated for 40 mins in presence of [gamma 33P]-ATP by radiometric scintillation counting assay relative to control; in short: as §1
[13] = Toxicity in wild-type Zebrafish embryos assessed as effect on normal eye development at 0.05 to 30 uM measured upto 120 hrs; parameters: species or system Danio rerio; conditions: in vivo, dose 0.05-30 µM
In short: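 Wild-type embryos, 15 per group with intact chorions, dosed at 6 hpf with 0.05–30 μM final concentrations in E3, diluted from a DMSO stock. Survival checked every 24 h by heartbeat over 120 h, and phenotypes assessed visually. At least triplicate, 5 replicates at 30 μM.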

[14] = Toxicity in fluorescence-labelled Zebrafish pronephron assessed as increase in growth of fluid-filled cysts at 10 to 20 uM; parameters: species or system Danio rerio; conditions: in vivo, dose 10-20 µM
In short: (§2)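 Wild-type embryos exposed from 6 hpf to E3/0.2% DMSO controls or 10 and 20 μM compound, in E3 with 75 μM PTU. At 48 h, 100 nM PT-Yellow for 20 min, washed, then returned to compound up to 96 h total. Anesthetized embryos imaged in agarose molds by widefield microscopy, 33 Z-slices. Tubule fluorescence and area quantified from summed deconvolved projections. n = 3–5.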

[15] = Toxicity in fluorescence-labelled Zebrafish pronephron assessed as increase in impaired renal clearance at 10 to 20 uM; parameters: species or system Danio rerio; conditions: in vivo, dose 10-20 µM; in short: as §2

Phosphatidylinositol 4,5-bisphosphate 3-kinase catalytic subunit delta isoform (Homo sapiens), sequence (O00329 whole entry, canonical isoform): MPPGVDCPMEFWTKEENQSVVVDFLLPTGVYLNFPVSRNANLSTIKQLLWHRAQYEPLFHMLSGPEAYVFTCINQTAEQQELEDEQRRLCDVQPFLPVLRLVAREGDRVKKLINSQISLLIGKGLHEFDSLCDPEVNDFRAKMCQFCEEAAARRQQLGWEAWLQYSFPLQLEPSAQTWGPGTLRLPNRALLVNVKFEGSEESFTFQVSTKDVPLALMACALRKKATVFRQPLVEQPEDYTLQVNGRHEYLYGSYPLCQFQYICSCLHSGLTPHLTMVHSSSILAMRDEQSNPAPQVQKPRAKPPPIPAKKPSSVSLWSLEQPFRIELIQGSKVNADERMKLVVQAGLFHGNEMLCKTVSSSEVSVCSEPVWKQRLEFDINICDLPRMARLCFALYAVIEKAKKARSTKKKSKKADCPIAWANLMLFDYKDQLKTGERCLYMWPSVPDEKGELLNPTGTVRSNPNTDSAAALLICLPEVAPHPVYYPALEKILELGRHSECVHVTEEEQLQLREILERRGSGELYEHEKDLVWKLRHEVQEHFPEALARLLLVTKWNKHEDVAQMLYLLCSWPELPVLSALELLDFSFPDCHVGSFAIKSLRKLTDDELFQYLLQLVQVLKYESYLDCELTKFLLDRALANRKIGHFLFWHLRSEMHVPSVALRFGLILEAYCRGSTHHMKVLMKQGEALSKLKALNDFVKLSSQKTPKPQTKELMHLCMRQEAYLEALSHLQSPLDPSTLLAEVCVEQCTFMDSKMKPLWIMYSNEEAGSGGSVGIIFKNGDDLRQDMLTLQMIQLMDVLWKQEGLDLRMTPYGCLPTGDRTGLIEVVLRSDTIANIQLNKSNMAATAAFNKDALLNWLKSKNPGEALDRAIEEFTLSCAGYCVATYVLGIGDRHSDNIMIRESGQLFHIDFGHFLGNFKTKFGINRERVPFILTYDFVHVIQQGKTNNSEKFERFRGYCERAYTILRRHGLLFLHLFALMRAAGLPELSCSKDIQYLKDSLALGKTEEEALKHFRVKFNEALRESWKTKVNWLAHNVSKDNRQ
Serine/threonine-protein kinase Nek6 (Homo sapiens), sequence (Q9HC98 whole entry): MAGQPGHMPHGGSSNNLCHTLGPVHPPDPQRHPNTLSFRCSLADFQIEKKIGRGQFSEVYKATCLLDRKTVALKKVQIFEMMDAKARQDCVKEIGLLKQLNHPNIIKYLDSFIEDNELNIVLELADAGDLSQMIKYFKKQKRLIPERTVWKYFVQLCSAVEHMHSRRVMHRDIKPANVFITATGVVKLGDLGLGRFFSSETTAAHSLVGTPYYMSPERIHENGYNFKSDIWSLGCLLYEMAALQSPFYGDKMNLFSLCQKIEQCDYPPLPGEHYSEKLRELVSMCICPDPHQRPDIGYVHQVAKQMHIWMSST
Inhibitor of nuclear factor kappa-B kinase subunit beta (Homo sapiens), sequence (O14920 whole entry): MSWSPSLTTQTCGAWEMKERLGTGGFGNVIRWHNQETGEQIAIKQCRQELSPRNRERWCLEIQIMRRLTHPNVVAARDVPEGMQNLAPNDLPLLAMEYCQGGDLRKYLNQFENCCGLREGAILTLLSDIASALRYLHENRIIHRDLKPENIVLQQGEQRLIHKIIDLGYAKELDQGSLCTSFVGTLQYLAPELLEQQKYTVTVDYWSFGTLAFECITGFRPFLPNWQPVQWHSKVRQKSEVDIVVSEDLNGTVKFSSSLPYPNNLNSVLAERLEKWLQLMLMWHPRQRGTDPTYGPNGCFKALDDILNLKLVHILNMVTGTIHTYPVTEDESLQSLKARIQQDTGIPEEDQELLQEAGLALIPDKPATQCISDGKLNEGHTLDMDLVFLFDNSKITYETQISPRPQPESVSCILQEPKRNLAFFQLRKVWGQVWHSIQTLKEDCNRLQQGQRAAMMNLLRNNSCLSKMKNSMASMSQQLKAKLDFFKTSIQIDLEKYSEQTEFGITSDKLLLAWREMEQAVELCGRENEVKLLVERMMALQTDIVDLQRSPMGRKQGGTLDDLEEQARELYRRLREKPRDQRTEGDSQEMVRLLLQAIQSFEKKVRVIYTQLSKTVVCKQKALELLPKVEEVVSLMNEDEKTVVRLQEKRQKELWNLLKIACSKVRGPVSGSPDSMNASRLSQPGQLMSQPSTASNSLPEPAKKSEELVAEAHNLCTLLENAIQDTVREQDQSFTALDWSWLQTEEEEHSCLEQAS
Inhibitor of nuclear factor kappa-B kinase subunit epsilon (Homo sapiens), sequence (Q14164 whole entry): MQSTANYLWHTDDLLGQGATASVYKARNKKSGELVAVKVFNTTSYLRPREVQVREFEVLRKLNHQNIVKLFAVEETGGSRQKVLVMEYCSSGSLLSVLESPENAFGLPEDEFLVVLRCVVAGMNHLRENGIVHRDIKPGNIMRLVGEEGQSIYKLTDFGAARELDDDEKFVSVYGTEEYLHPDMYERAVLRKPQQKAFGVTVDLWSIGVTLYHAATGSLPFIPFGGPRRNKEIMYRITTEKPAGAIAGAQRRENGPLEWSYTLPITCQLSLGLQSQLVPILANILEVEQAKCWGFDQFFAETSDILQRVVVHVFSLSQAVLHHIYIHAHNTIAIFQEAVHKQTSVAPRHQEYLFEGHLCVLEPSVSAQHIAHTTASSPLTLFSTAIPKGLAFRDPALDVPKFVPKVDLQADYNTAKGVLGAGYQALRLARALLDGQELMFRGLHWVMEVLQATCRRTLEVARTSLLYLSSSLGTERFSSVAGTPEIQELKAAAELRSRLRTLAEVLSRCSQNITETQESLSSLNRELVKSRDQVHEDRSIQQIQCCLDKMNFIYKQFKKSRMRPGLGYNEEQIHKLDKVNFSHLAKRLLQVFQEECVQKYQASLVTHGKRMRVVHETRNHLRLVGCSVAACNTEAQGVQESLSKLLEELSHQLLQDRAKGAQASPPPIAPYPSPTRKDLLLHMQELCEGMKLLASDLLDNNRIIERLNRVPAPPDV
Casein kinase I isoform gamma-1 (Homo sapiens), sequence (Q9HCP0 whole entry, looked up, the tested form may be a part, canonical isoform): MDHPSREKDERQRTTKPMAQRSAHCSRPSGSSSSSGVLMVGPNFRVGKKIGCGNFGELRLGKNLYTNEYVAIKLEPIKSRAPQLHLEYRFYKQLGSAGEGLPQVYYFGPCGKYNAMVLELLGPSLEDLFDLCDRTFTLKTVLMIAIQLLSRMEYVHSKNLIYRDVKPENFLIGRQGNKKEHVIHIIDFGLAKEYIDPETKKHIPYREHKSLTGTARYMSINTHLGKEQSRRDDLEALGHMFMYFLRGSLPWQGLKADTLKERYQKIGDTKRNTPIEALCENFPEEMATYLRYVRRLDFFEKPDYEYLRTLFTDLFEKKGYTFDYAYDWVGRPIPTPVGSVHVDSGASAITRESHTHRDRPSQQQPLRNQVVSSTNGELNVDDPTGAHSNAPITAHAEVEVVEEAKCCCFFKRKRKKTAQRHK
Platelet-derived growth factor receptor beta (Homo sapiens), sequence (P09619 whole entry, the tested form may be a part, canonical isoform): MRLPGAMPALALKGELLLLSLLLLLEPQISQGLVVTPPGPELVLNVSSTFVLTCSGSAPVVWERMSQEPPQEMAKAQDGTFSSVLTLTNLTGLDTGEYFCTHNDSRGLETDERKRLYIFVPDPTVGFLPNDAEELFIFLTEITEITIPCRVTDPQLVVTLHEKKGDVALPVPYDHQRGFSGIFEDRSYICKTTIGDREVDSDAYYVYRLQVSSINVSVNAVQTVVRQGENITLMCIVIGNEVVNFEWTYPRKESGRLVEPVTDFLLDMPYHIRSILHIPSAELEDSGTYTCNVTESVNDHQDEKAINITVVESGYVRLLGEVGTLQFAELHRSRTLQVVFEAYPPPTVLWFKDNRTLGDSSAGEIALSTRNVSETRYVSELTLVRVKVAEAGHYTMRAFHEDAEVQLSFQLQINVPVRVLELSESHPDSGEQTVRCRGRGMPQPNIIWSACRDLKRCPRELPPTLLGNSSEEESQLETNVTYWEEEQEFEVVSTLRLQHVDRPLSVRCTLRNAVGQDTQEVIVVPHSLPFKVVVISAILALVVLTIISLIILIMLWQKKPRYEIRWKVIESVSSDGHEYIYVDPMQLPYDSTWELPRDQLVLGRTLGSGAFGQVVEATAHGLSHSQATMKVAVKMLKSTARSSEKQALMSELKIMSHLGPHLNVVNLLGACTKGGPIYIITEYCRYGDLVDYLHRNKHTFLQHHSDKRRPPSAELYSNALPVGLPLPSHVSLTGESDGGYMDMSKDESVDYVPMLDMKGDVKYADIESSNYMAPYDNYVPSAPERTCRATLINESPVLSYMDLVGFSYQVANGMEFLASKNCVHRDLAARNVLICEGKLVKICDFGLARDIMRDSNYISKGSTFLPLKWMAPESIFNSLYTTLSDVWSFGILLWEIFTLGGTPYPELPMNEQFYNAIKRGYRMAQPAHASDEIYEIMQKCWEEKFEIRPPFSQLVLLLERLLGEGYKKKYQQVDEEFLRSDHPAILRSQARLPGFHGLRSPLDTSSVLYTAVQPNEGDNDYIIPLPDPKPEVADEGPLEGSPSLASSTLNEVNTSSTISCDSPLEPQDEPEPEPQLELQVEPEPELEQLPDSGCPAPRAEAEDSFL
Calcium/calmodulin-dependent protein kinase type 1G (Homo sapiens), sequence (Q96NX5 whole entry): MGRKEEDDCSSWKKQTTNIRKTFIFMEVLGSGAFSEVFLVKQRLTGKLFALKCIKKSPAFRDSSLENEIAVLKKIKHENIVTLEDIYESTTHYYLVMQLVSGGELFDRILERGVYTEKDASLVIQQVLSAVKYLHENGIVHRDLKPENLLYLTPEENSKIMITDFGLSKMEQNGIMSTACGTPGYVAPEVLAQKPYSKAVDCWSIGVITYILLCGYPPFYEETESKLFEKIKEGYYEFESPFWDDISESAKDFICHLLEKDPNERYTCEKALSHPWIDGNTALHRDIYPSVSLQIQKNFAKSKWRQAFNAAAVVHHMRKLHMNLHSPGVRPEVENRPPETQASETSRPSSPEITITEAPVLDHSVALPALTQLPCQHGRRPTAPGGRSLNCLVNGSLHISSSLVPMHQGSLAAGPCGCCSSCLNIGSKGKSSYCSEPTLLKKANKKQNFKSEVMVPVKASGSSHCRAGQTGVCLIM

With O=S(=O)(N[C@@H](CO)Cc1c[nH]c2ccccc12)c1ccc(-c2ccnc3[nH]ccc23)cc1 the Activity [1] was 36.1%, the Activity (Homo sapiens [2]) was over 75% and the Activity [3] was over 75%. The Activity [4] was over 75%, the Activity [5] was over 75% and the Activity [6] was over 75%. For the same molecule, the Activity [7] was over 75%, the Activity [8] was over 75% and the Activity [9] was over 75%. The Activity (Homo sapiens [10]) was over 75%, the Activity [11] was over 75% and the Activity [12] was over 75%. For the same molecule, the Activity [13] was “Non-Toxic”, the Activity [14] was “Toxic” and the Activity [15] was “Toxic”.
